Assay results published in ChEMBL document CHEMBL1152280 (J Med Chem, 2008).
Where a SMILES comes first, the peptide text is derived from it. [ ]: non-standard residue; d: D form. Leu(5,5,5,5',5',5'-F6) = N[C@@H](CC(C(F)(F)F)C(F)(F)F)C(=O)O

Columns and labels:
Mus musculus = species on record: Mus musculus; experiment: Toxicity in C57BL/6 mouse assessed as effect on body weight after 5 days; type: organism-based; conditions: in vivo, 120 h
[1] = Stability in presence of DPP4 assessed as peptide degradation after 24 hrs by HPLC; type: ADME
Procedure, shortened: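 Peptides (10 μM) incubated with DPP IV (20 units/L, activity calibrated on Gly-Pro-p-nitroanilide at 410 nm) in 50 mM Tris·HCl, 1 mM EDTA, pH 7.6, 37 °C, sampled over 200 min and up to 24 h. Samples were quenched in 0.2% TFA and run on C18 RP-HPLC (CH3CN/H2O/0.1% TFA, 230 nm). First-order k was fitted from ln[A] versus time, and fragments were identified by ESI-MS.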

Row | Stability [1] | SMILES | Activity (Mus musculus)
1 | – | CC[C@H](C)[C@H](NC(=O)[C@H](Cc1ccccc1)NC(=O)[C@H](CCC(=O)O)NC(=O)[C@H](CCCCN)NC(=O)[C@H](C)NC(=O)[C@H](C)NC(=O)[C@H](CCC(N)=O)NC(=O)CNC(=O)[C@H](CCC(=O)O)NC(=O)CNC(=O)[C@H](CC(C)C)NC(=O)[C@H](Cc1ccc(O)cc1)NC(=O)[C@H](CO)NC(=O)[C@H](CO)NC(=O)[C@@H](NC(=O)[C@H](CC(=O)O)NC(=O)[C@H](CO)NC(=O)[C@@H](NC(=O)[C@H](Cc1ccccc1)NC(=O)[C@@H](NC(=O)CNC(=O)[C@H](CC(C(F)(F)F)C(F)(F)F)NC(=O)[C@H](C)NC(=O)[C@@H](N)Cc1cnc[nH]1)[C@@H](C)O)[C@@H](C)O)C(C)C)C(=O)N[C@@H](C)C(=O)N[C@@H](Cc1c[nH]c2ccccc12)C(=O)N[C@@H](CC(C)C)C(=O)N[C@H](C(=O)N[C@@H](CCCCN)C(=O)NCC(=O)N[C@@H](CCCNC(=N)N)C(N)=O)C(C)C (H-HA[Leu(5,5,5,5',5',5'-F6)]GTFTSDVSSYLGEGQAAKEFIAWLVKGR-NH2) | Non-toxic
2 | Stable | CC[C@H](C)[C@H](NC(=O)[C@H](Cc1ccccc1)NC(=O)[C@H](CCC(=O)O)NC(=O)[C@H](CCCCN)NC(=O)[C@H](C)NC(=O)[C@H](C)NC(=O)[C@H](CCC(N)=O)NC(=O)CNC(=O)[C@H](CCC(=O)O)NC(=O)[C@H](CC(C)C)NC(=O)[C@H](Cc1ccc(O)cc1)NC(=O)[C@H](CO)NC(=O)[C@H](CO)NC(=O)[C@@H](NC(=O)[C@H](CC(=O)O)NC(=O)[C@H](CO)NC(=O)[C@@H](NC(=O)[C@H](Cc1ccccc1)NC(=O)[C@@H](NC(=O)CNC(=O)[C@H](CC(C(F)(F)F)C(F)(F)F)NC(=O)[C@H](CC(C(F)(F)F)C(F)(F)F)NC(=O)[C@@H](N)Cc1cnc[nH]1)[C@@H](C)O)[C@@H](C)O)C(C)C)C(=O)N[C@@H](C)C(=O)N[C@@H](Cc1c[nH]c2ccccc12)C(=O)N[C@@H](CC(C)C)C(=O)N[C@H](C(=O)N[C@@H](CCCCN)C(=O)NCC(=O)N[C@@H](CCCNC(=N)N)C(N)=O)C(C)C | Non-toxic
3 | – | CC[C@H](C)[C@H](NC(=O)[C@H](Cc1ccccc1)NC(=O)[C@H](CCC(=O)O)NC(=O)[C@H](CCCCN)NC(=O)[C@H](C)NC(=O)[C@H](C)NC(=O)[C@H](CCC(N)=O)NC(=O)CNC(=O)[C@H](CCC(=O)O)NC(=O)[C@H](CC(C)C)NC(=O)[C@H](Cc1ccc(O)cc1)NC(=O)[C@H](CO)NC(=O)[C@H](CO)NC(=O)[C@@H](NC(=O)[C@H](CC(=O)O)NC(=O)[C@H](CO)NC(=O)[C@@H](NC(=O)[C@H](Cc1ccccc1)NC(=O)[C@@H](NC(=O)[C@H](CC(C(F)(F)F)C(F)(F)F)NC(=O)[C@H](CCC(=O)O)NC(=O)[C@H](C)NC(=O)[C@@H](N)Cc1cnc[nH]1)[C@@H](C)O)[C@@H](C)O)C(C)C)C(=O)N[C@@H](C)C(=O)N[C@@H](Cc1c[nH]c2ccccc12)C(=O)N[C@@H](CC(C)C)C(=O)N[C@H](C(=O)N[C@@H](CCCCN)C(=O)NCC(=O)N[C@@H](CCCN=C(N)N)C(N)=O)C(C)C | Non-toxic
4 | – | CC(C)C[C@H](NC(=O)[C@H](Cc1ccc(O)cc1)NC(=O)[C@H](CO)NC(=O)[C@H](CO)NC(=O)[C@@H](NC(=O)[C@H](CC(=O)O)NC(=O)[C@H](CO)NC(=O)[C@@H](NC(=O)[C@H](Cc1ccccc1)NC(=O)[C@@H](NC(=O)CNC(=O)[C@H](CCC(=O)O)NC(=O)[C@H](C)NC(=O)[C@@H](N)Cc1cnc[nH]1)[C@@H](C)O)[C@@H](C)O)C(C)C)C(=O)N[C@@H](CCC(=O)O)C(=O)NCC(=O)N[C@@H](CCC(N)=O)C(=O)N[C@@H](C)C(=O)N[C@@H](C)C(=O)N[C@@H](CCCCN)C(=O)N[C@@H](CCC(=O)O)C(=O)N[C@@H](Cc1ccccc1)C(=O)N[C@@H](CC(C(F)(F)F)C(F)(F)F)C(=O)N[C@@H](C)C(=O)N[C@@H](Cc1c[nH]c2ccccc12)C(=O)N[C@@H](CC(C)C)C(=O)N[C@H](C(=O)N[C@@H](CCCCN)C(=O)NCC(=O)N[C@@H](CCCNC(=N)N)C(N)=O)C(C)C | Non-toxic
5 | – | CC[C@H](C)[C@H](NC(=O)[C@H](Cc1ccccc1)NC(=O)[C@H](CCC(=O)O)NC(=O)[C@H](CCCCN)NC(=O)[C@H](C)NC(=O)[C@H](C)NC(=O)[C@H](CCC(N)=O)NC(=O)CNC(=O)[C@H](CCC(=O)O)NC(=O)[C@H](CC(C)C)NC(=O)[C@H](Cc1ccc(O)cc1)NC(=O)[C@H](CO)NC(=O)[C@H](CO)NC(=O)[C@@H](NC(=O)[C@H](CC(=O)O)NC(=O)[C@H](CO)NC(=O)[C@@H](NC(=O)[C@H](Cc1ccccc1)NC(=O)[C@@H](NC(=O)CNC(=O)[C@H](CCC(=O)O)NC(=O)[C@H](C)NC(=O)[C@@H](N)Cc1cnc[nH]1)[C@@H](C)O)[C@@H](C)O)C(C)C)C(=O)N[C@@H](C)C(=O)N[C@@H](Cc1c[nH]c2ccccc12)C(=O)N[C@@H](CC(C(F)(F)F)C(F)(F)F)C(=O)N[C@H](C(=O)N[C@@H](CCCCN)C(=O)NCC(=O)N[C@@H](CCCNC(=N)N)C(N)=O)C(C)C | Non-toxic
6 | Stable | CC[C@H](C)[C@H](NC(=O)[C@H](Cc1ccccc1)NC(=O)[C@H](CCC(=O)O)NC(=O)[C@H](CCCCN)NC(=O)[C@H](C)NC(=O)[C@H](C)NC(=O)[C@H](CCC(N)=O)NC(=O)CNC(=O)[C@H](CCC(=O)O)NC(=O)[C@H](CC(C)C)NC(=O)[C@H](Cc1ccc(O)cc1)NC(=O)[C@H](CO)NC(=O)[C@H](CO)NC(=O)[C@@H](NC(=O)[C@H](CC(=O)O)NC(=O)[C@H](CO)NC(=O)[C@@H](NC(=O)[C@H](Cc1ccccc1)NC(=O)[C@@H](NC(=O)CNC(=O)[C@H](CCC(=O)O)NC(=O)[C@H](CC(C(F)(F)F)C(F)(F)F)NC(=O)[C@@H](N)Cc1cnc[nH]1)[C@@H](C)O)[C@@H](C)O)C(C)C)C(=O)N[C@@H](C)C(=O)N[C@@H](Cc1c[nH]c2ccccc12)C(=O)N[C@@H](CC(C)C)C(=O)N[C@H](C(=O)N[C@@H](CCCCN)C(=O)NCC(=O)N[C@@H](CCCNC(=N)N)C(N)=O)C(C)C | Non-toxic
7 | – | CC[C@H](C)[C@H](NC(=O)[C@H](CC(C(F)(F)F)C(F)(F)F)NC(=O)[C@H](CCC(=O)O)NC(=O)[C@H](CCCCN)NC(=O)[C@H](C)NC(=O)[C@H](C)NC(=O)[C@H](CCC(N)=O)NC(=O)CNC(=O)[C@H](CCC(=O)O)NC(=O)[C@H](CC(C)C)NC(=O)[C@H](Cc1ccc(O)cc1)NC(=O)[C@H](CO)NC(=O)[C@H](CO)NC(=O)[C@@H](NC(=O)[C@H](CC(=O)O)NC(=O)[C@H](CO)NC(=O)[C@@H](NC(=O)[C@H](Cc1ccccc1)NC(=O)[C@@H](NC(=O)CNC(=O)[C@H](CCC(=O)O)NC(=O)[C@H](C)NC(=O)[C@@H](N)Cc1cnc[nH]1)[C@@H](C)O)[C@@H](C)O)C(C)C)C(=O)N[C@@H](C)C(=O)N[C@@H](Cc1c[nH]c2ccccc12)C(=O)N[C@@H](CC(C)C)C(=O)N[C@H](C(=O)N[C@@H](CCCCN)C(=O)NCC(=O)N[C@@H](CCCN=C(N)N)C(=O)O)C(C)C | Non-toxic
